Screening results from PubChem BioAssay.
Hits are enriched below; roughly 5.8% of the tested compounds scored in any of these assays.
14-3-3 Bad inh = disrupts binding of bovine 14-3-3 zeta to phospho-Bad peptide; P63103; TR-FRET 14-3-3zeta/Dy647-pBad peptide displacement, 1 h; inhibition, % at 21.7 µM; hit rate 0.71% among 220,000;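 active means inhibition above about 70%, limit read from the data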
Target sequence (P63103 whole entry, looked up): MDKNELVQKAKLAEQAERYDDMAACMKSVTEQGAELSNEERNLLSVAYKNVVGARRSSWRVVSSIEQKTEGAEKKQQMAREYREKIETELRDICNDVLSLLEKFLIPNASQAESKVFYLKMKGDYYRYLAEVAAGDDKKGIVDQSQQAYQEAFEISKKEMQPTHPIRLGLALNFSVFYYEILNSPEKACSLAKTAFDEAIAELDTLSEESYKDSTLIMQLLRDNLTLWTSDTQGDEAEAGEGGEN
ROMK mod = human ROMK K+ channel modulation, primary screen; P48048; Tet-inducible ROMK, thallium flux fluorescence; actives lie on both sides; B-score at 10 µM; hit rate 2% among 130,000;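 active means signal ratio slope over the read window, or its plate-corrected B-score, at least 3 SD from the plate mean, either direction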;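 further: B-score of the F/F0 ratio slope over 7 to 12 s after thallium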
RBBP9 inhibitor = blocks human serine hydrolase RBBP9; O75884; recombinant RBBP9, FP-Rh probe fluorescence polarization; inhibition, % at 7.94 µM; hit rate 0.2% among 220,000;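 active means inhibition above the campaign mean of all tested compounds plus 3 SD, cut at about 14% in these data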
Target sequence (O75884 whole entry, looked up): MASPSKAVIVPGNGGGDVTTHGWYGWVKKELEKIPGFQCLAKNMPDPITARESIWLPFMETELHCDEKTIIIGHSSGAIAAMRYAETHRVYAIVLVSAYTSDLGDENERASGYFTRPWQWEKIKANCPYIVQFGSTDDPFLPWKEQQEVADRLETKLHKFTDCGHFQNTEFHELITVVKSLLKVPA
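Measured by – fluorescence polarization · Test system – RBBP9 protein · Input – 2.5 µM RBBP9 dispensing solution, before mixing · Measure – percent inhibition from mP, scaled between DMSO and no-protein wells · Benchmarks – DMSO-treated enzyme wells and wells lacking RBBP9 · Times – preincubation 30 min plus labeling 45 min at 25 °C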
KCC2 mod = modulates chloride dependent transport by human KCC2. Q9H2X9. KCC2 cells, thallium flux FluoZin-2 fluorescence. B-score of Tl+ flux slope (higher = more flux/activation; lower = inhibition) at 10 µM. hit rate 2.2% among 190,000;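 active means thallium flux slope and its plate-corrected score both differing from the plate sample mean at a set confidence after two filtering rounds, in either direction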;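 further: slope of fluorescence scaled to starting intensity during 10 to 20 s after thallium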
WT yeast gro inh = growth inhibition of WT yeast, mitochondrial fusion screen | hit rate 2.1% among 190,000 | mitochondrial fusion phenotypic screen, WT strain | inhibition, % at 10 µM | AID 1362; in the data active means inhibition above about 58%; tested in S. cerevisiae
NCF1 inh = blocks human p47phox regulatory protein of NADPH oxidases. hit rate 0.53% among 220,000. AID 1274. p47phox/p22phox peptide binding, fluorescence polarization, 2 h. inhibition, % at 24.7 µM. P14598;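 active means inhibition above about 30%, limit read from the data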
ROMK hit retest = human ROMK channel modulation, retest confirmation; shares compounds with ROMK mod; ROMK thallium flux, fluorescence ratio; stronger effect = lower value; normalized thallium flux (F/F0 slope) at 10 µM; hit rate 54% among 3,000;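 active means Flux at 10 µM at least 3 SD below or above vehicle control mean in one or both replicates; inconclusive means no clear call, values can overlap the other calls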
Each line names hits and unclear results; the compound was inactive in the other large screens (follow-up assays come after a bar, where shown).

COc1cccc(/C=C2\SC(=S)N(N3C(=O)CCCC3=O)C2=O)c1	ROMK mod -2.7 | ROMK hit retest 0.049
Cn1c(=O)c2c(nc(N3CCNCC3)n2Cc2ccccc2Cl)n(C)c1=O	ROMK mod 1.6 | ROMK hit retest inactive
CCOc1ccc(C2C(C(=O)c3ccc(C)o3)=C(O)C(=O)N2CCN2CCOCC2)cc1OC (stereo not drawn)	ROMK mod 1.8 | ROMK hit retest inactive
CC(CCc1ccccc1)NC(=O)/C=C/c1ccccc1 (stereo not drawn)	none (no result: ROMK mod)
Fc1ccc(-c2csc(/C=C/c3ccc4c(c3)OCO4)n2)cc1	none (no result: ROMK mod)
COc1cccc(C(c2nnnn2Cc2ccccc2)N2CCN(C3CCCC3)CC2)c1OC (stereo not drawn)	ROMK mod -4.8 | ROMK hit retest 0.054
CCCn1c(N)c(C(=O)COC(=O)c2c(C)noc2C)c(=O)n(C)c1=O	none
O=c1[nH]c(CSc2nc3ccccc3[nH]2)nc2c1cnn2-c1ccccc1	ROMK mod -3.4 | ROMK hit retest 0.053
COc1cc(-c2nc3cnccn3c2Nc2ccccc2)ccc1O	none (no result: ROMK mod)
COc1ccc(N=Cc2oc3ccc4ccccc4c3c2O)cc1	ROMK mod -3.5 | ROMK hit retest 0.053
CCn1c(=O)n(CC)c2cc(S(=O)(=O)N3CCc4ccccc43)ccc21	none (no result: ROMK mod) | ROMK hit retest inconclusive
O=S(=O)(NCc1ccc(Cl)cc1)c1cccc2cccnc12	none (no result: WT yeast gro inh)
Cc1cccc(NC(=O)CC2C(=O)NC3CCCCC3N2C(=O)c2ccccc2Cl)c1 (stereo not drawn)	none (no result: ROMK mod, WT yeast gro inh)
Cn1c(-c2ccc3c(c2)OCO3)cnc1NCc1cccc(Cl)c1	ROMK mod -4.82 | ROMK hit retest 0.0646
Cc1ccsc1/C=C1\SC(N)=NC1=O	none
COc1ccc(CCNc2oc(COc3ccccc3Cl)nc2C#N)cc1OC	none (no result: ROMK mod) | ROMK hit retest 0.067
CCOc1ccc(C2NC(=O)NC(C)=C2[N+](=O)[O-])cc1OC (stereo not drawn)	none (no result: WT yeast gro inh)
CCCNC(=O)C1CC(=O)N(c2ccc(OCC)cc2)C1 (stereo not drawn)	none (no result: ROMK mod)
C/C(=N\N=C(N)N)c1cccc(Cl)c1	none
COc1cccc(/C=C2\SC(=S)N(CC3CCCO3)C2=O)c1 (stereo not drawn)	none (no result: ROMK mod)
COc1ccc(Cn2nnnc2C(c2cc3cc(C)ccc3[nH]c2=O)N2CCN(C)CC2)cc1 (stereo not drawn)	none | ROMK hit retest inactive
CCCOc1ccccc1NC(=O)c1ccc(N)cc1	none (no result: ROMK mod, KCC2 mod)
O=C(CS(=O)(=O)Cc1ccccc1)N1CCN(c2cccc(C(F)(F)F)c2)CC1	ROMK mod -3.2 | ROMK hit retest inconclusive
Cn1c(=O)oc2cc(S(=O)(=O)Nc3ccccc3)ccc21	none
O=C(/C=C/c1ccc(F)cc1)N1CCCc2ccccc21	ROMK mod -2.4 | ROMK hit retest inconclusive
O=C(NNC(=S)Nc1ccc(F)cc1)c1ccccc1OC(F)F	none
COc1cc(C)nc(NC(=O)COc2ccc(Cl)cc2C)n1	none (no result: ROMK mod) | ROMK hit retest inconclusive
O=C1c2cccc3c(N4CCCCC4)ccc(c23)C(=O)N1c1cccc(O)c1	ROMK mod -3.6 | ROMK hit retest inconclusive
O=C(Nc1ccc(O)cc1)C1CC=CCC1 (stereo not drawn)	NCF1 inh 56.4 (no result: 14-3-3 Bad inh, ROMK mod, WT yeast gro inh) | ROMK hit retest inactive
Cn1cnnc1SCc1ccc(C(=O)N=Nc2c(O)n(Cc3ccc(Cl)cc3)c3ccccc23)cc1	ROMK mod -2.2 | ROMK hit retest 0.065
Cc1sc2ncn3c(C)nnc3c2c1C	none (no result: ROMK mod, KCC2 mod) | ROMK hit retest inactive
O=C(O)C1CC=CCC1C(=O)c1ccccc1 (stereo not drawn)	ROMK mod 3.4 | ROMK hit retest inactive
O=[N+]([O-])c1ccc(C[n+]2cccc3ccccc32)cc1	none
COCC1=C(C(=O)OC)C(c2cccs2)n2ncnc2N1 (stereo not drawn)	none (no result: ROMK mod, WT yeast gro inh)
Cc1cc(C(=O)COc2ccc(F)cc2Br)c(C)n1C	ROMK mod -1.9 | ROMK hit retest inconclusive
CCOC(=O)c1sc2nc3c(SCCC#N)cc(C(=O)c4cc(F)ccc4O)cn3c(=O)c2c1C	ROMK mod -3.8 | ROMK hit retest inactive
O=C(/C=C/c1cccc(Cl)c1)NCc1ccccc1	none
CCN(CC)C(=O)CC(c1ccccc1)c1ccco1 (stereo not drawn)	none (no result: ROMK mod) | ROMK hit retest inactive
Brc1ccc(N=C/C=C/C=C/Nc2ccc(Br)cc2)cc1	none (no result: ROMK mod) | ROMK hit retest inconclusive
Cc1c(C#N)c(=O)c(-[n+]2ccccc2)c([S-])n1-c1ccc(Cl)cc1	none (no result: ROMK mod, WT yeast gro inh)
CCC1CCCCN1C(=O)CSc1nc2ccsc2c(=O)n1Cc1ccccc1 (stereo not drawn)	ROMK mod -3.1 | ROMK hit retest 0.059
Cn1c(=O)c(=O)n(C)c2cc(S(=O)(=O)N3CC(=O)N(CCc4ccccc4)C(=O)C3)ccc21	none (no result: WT yeast gro inh)
CCCN1CCN(C(c2cc3cc(OCC)ccc3[nH]c2=O)c2nnnn2C2CCCCC2)CC1 (stereo not drawn)	none (no result: KCC2 mod)
Cc1nn(C)c(C(=O)Sc2cccc(Cl)c2)c1[N+](=O)[O-]	ROMK mod -2.9 (no result: WT yeast gro inh) | ROMK hit retest 0.064
CC1=NOC(=O)/C1=C/c1ccc(O)cc1	ROMK mod -3.7 (no result: KCC2 mod) | ROMK hit retest 0.048
Cc1cccn2c(=O)c3cc(C(=O)NCCN4CCOCC4)c(=N)n(CCc4ccccc4)c3nc12	ROMK mod -2.8 (no result: KCC2 mod) | ROMK hit retest 0.063
COc1ccc(N2CCCCn3c2nc2c3c(=O)n(C)c(=O)n2C)cc1	none (no result: ROMK mod)
COc1ccc(-n2c(-c3cnccn3)n[nH]c2=S)cc1	none (no result: ROMK mod) | ROMK hit retest inactive
CS(=O)(=O)c1nc(-c2ccco2)cc(C(F)(F)F)n1	ROMK mod -3.6 (no result: KCC2 mod) | ROMK hit retest 0.057
CCCC(C(=O)NC1CCCC1)N(Cc1cccs1)C(=O)c1snc(C(N)=O)c1N (stereo not drawn)	none (no result: ROMK mod) | ROMK hit retest inactive
O=C(Cn1cc(C(F)(F)F)ccc1=O)N/N=C/c1cccc(Cl)c1	none
COc1cccc(CNCCNC(=O)c2ccco2)c1OC	ROMK mod 2.9 | ROMK hit retest inactive
COCCCNC(=O)CC1C(=O)N(Cc2ccccc2)C(C)c2nc3ccccc3n21 (stereo not drawn)	ROMK mod -4.42 | ROMK hit retest inactive
O=C1C=CC(=O)C(C2=C3C(=O)N(CCc4ccccc4)CC(=O)N3CCC2)=C1	ROMK mod -3 | ROMK hit retest 0.051
COCCn1nnnc1C(c1ccc(C)cc1)N1CCN(Cc2ccc3c(c2)OCO3)CC1 (stereo not drawn)	none (no result: ROMK mod)
Nc1cccc2c1C(=O)N(C(=O)c1ccco1)C2=O	none (no result: ROMK mod, WT yeast gro inh)
COc1ccc(COCC(O)CN(Cc2ccco2)Cc2ccccc2O)cc1 (stereo not drawn)	none
Nc1nnnn1CC(=O)N/N=C/c1ccccn1	none (no result: ROMK mod, WT yeast gro inh)
